The record followed here is ChEMBL document CHEMBL5032510, “Identification of Novel Fused Heteroaromatics-Based MALT1 Inhibitors by High-Throughput Screening to Treat B Cell Lymphoma” (J Med Chem, 2021).

In general, half-life refers to how long it takes for the measured level to halve. A lower half-life goes with fast loss. One may read the Tmax as the time at which the peak concentration occurs. In general, bioavailability refers to dose-corrected exposure relative to a reference, in per cent. Low values mean little systemic uptake, high ones much systemic uptake.

Series [1] relates to TMD8. Nature of the series: Induction of apoptosis in human TMD8 cells assessed as viable cells at 2 uM measured after 24 hrs by Annexin V-FITC/ Propidium iodide staining based flow cytometry (reference value: 90.8%). Type of series: functional. Particulars: read-out: Activity. On the technique in general: A flow cytometer gives signals particle by particle.
Series [2] deals with TMD8. Briefly: Induction of apoptosis in human TMD8 cells assessed as early apoptotic cells at 10 uM measured after 24 hrs by Annexin V-FITC/ Propidium iodide staining based flow cytometry (reference value: 6.97%). Type of series: functional.
Series [3] has as its system TMD8. Briefly: Induction of apoptosis in human TMD8 cells assessed as late apoptotic cells at 5 uM measured after 24 hrs by Annexin V-FITC/ Propidium iodide staining based flow cytometry (reference value: 2.19%). The format is functional.
The test system of series [4] is TMD8. Briefly: Induction of apoptosis in human TMD8 cells assessed as late apoptotic cells at 10 uM measured after 24 hrs by Annexin V-FITC/ Propidium iodide staining based flow cytometry (reference value: 2.19%). The format is functional.
The subject of series [5] is OCI-Ly1. Nature of the series: Induction of apoptosis in human OCI-Ly1 cells assessed as viable cells at 2 uM measured after 24 hrs by Annexin V-FITC/ Propidium iodide staining based flow cytometry (reference value: 97.8%). Type of series: functional. The settings on record: read-out: Activity.
Series [6] has as its system OCI-Ly1. Nature of the series: Induction of apoptosis in human OCI-Ly1 cells assessed as viable cells at 5 uM measured after 24 hrs by Annexin V-FITC/ Propidium iodide staining based flow cytometry (reference value: 97.8%). The format is functional. Particulars: read-out: Activity.
Series [7] concerns OCI-Ly1. Briefly: Induction of apoptosis in human OCI-Ly1 cells assessed as early apoptotic cells at 10 uM measured after 24 hrs by Annexin V-FITC/ Propidium iodide staining based flow cytometry (reference value: 1.29%). The format is functional.
Series [8] deals with OCI-Ly1. Nature of the series: Induction of apoptosis in human OCI-Ly1 cells assessed as dead cells at 5 uM measured after 24 hrs by Annexin V-FITC/ Propidium iodide staining based flow cytometry (reference value: 0.365%). Type of series: functional.
A short description of series [9]: Half life in CD-1 mouse at 1 mg/kg, ip by LC-MS/MS analysis. The format is ADME, organism-based. The settings on record: in vivo. An outline of the steps:
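Compound formulated in 5% DMSO + 5% Tween-80 in 90% saline and given to male ICR (CD-1) mice (n = 9) at 10 mg/kg po, 1 mg/kg ip or 1 mg/kg iv. Blood was drawn via the jugular vein at set time points and held on ice. Plasma was separated by centrifugation and stored at −80 °C before PK parameters were derived.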

Series [10] can be described thus: Tmax in CD-1 mouse at 1 mg/kg, ip by LC-MS/MS analysis. The format is ADME, organism-based. The settings on record: in vivo. Put shortly: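 Male ICR (CD-1) mice (n = 9). Compound formulated in 5% DMSO + 5% Tween-80 in 90% saline and dosed 10 mg/kg po, 1 mg/kg ip or 1 mg/kg iv. Blood drawn from the jugular vein at set time points and held on ice. Plasma separated by centrifugation and stored at −80 °C before parameter derivation.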

A short description of series [11]: Intraperitoneal bioavailability in CD-1 mouse at 1 mg/kg by LC-MS/MS analysis. Particulars: in vivo, ip.

Regarding `COc1ccc(OC)c(NC(=O)c2sc(=S)n(-c3ccc(C(F)(F)F)cc3)c2NC(=O)CCl)c1`, the viability at 2 µM came to 89.4% in [1] and 97.4% in series [5]. For the same molecule, the Activity in series [2] turned out to be 53.1%; in series [3], 25.7%; in series [4], 42.7%; in [7], 2.65%; in [8], 0.204%. Further, the viability at 5 µM in [6] turned out to be 97.4%. Further, the half-life in series [9] is 4.5 h. In addition, the time of peak concentration (Tmax) in series [10] was 0.35 h. Also, the bioavailability in series [11] turned out to be 72%.
